According to ChEMBL document CHEMBL2029317, “(Z)-2-(2-bromophenyl)-3-{[4-(1-methyl-piperazine)amino]phenyl}acrylonitrile (DG172): an orally bioavailable PPARβ/δ-selective ligand with inverse agonistic properties” (J Med Chem, 2012):
Calls of active or inactive are those of the source. The calls are words filed in the database; no cut-off is given here.

Tests used:
[1] = Half life in CD1 mouse plasma at 1 mg/kg, iv; type: ADME, organism-based; parameters: dose 1 mg/kg, route intravenous
How it was run: (§1)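 Male CD-1 mice dosed iv by tail vein (1 mg/kg) or po by gastric gavage (5 mg/kg). Vehicle was DMSO/Solutol HS 15/PBS pH 7.4 (5/5/90, v/v/v). Blood was taken at eight time points from 10 min to 12 h, by parallel sampling of three mice per point. Plasma was acetonitrile-precipitated and analysed by HPLC-MS/MS, and basic PK parameters were derived.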

[2] = target: T1, Peroxisome proliferator-activated receptor alpha (Homo sapiens) (UniProt Q07869); experiment: Displacement of fluormone Pan-PPAR Green from PPARalpha at 100 to 1000 nM after 60 mins by TR-FRET assay
T1 sequence (whole entry): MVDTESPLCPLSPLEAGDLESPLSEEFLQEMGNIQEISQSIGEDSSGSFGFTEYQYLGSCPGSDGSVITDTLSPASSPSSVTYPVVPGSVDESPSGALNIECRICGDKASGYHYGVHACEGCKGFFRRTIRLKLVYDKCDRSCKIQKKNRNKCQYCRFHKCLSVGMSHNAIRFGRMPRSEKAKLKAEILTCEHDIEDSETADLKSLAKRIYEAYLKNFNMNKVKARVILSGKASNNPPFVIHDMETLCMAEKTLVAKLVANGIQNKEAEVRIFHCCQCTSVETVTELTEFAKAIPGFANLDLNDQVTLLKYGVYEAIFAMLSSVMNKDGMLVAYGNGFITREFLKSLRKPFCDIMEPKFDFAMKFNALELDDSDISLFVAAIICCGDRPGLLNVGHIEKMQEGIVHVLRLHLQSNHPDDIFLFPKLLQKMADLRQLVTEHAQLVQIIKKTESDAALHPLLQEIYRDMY

[3] = target: T2, Peroxisome proliferator-activated receptor delta (Mus musculus) (UniProt P35396); experiment: Antagonist activity at PPARbeta/delta in mouse NIH3T3 cells coexpressing LexA assessed as decrease in L165,041-induced transcriptional activation at 1 uM after 48 hrs by luciferase reporter gene assay relative to control; type: functional, cell-based
T2 sequence (whole entry): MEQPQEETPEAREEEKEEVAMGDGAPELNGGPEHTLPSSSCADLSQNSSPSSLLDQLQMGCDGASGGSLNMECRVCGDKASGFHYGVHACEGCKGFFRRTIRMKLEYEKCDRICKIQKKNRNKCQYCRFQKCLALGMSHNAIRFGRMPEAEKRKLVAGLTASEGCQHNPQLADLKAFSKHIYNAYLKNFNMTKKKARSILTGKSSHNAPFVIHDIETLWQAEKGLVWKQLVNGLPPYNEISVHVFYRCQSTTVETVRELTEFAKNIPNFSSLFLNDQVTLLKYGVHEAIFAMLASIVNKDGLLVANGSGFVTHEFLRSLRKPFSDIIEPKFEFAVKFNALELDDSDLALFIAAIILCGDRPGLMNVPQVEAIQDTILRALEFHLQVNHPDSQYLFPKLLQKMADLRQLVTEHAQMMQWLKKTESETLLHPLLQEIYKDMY
How it was run: (§2)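 NIH3T3 cells were transfected with LexA-PPARα, -PPARβ/δ or -PPARγ fusion plasmids plus the 7L-TATAi luciferase reporter. From 4 h post-transfection, cells received inhibitory ligand (1 μM) for 48 h. Agonists followed: GW7647 300 nM (PPARα), L165,041 1 μM (PPARβ/δ) or GW1929 300 nM (PPARγ), or agonist solvent. Induction is luciferase activity with agonist relative to solvent; triplicates with t test.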

[4] = Volume of distribution at steady state in CD1 mouse at 1 mg/kg, iv; type: ADME, organism-based; parameters: dose 1 mg/kg, route intravenous; details: in vivo, read-out: Vdss; how it was run: as §1
[5] = Clearance in CD1 mouse at 1 mg/kg, iv; type: ADME, organism-based; parameters: dose 1 mg/kg, route intravenous; details: in vivo; how it was run: as §1
[6] = target: T2, Peroxisome proliferator-activated receptor delta (Mus musculus); experiment: Inverse agonist activity at GST-tagged recombinant mouse PPARbeta/delta assessed as increase in corepressor peptide SMRT-ID2 interaction after 60 mins by TR-FRET assay; type: functional
How it was run: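 LanthaScreen TR-FRET coregulator assay: recombinant GST-PPARβ/δ LBD, labelled by a terbium-coupled anti-GST antibody, was incubated with fluorescein-labelled SMRT-ID2 corepressor peptide and compound. Signal is the 520/495 nm emission ratio, as triplicate averages ± SD, with t test against untreated sample.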

[7] = target: T3, Peroxisome proliferator-activated receptor delta (Mus musculus, UniProt P35396); experiment: Displacement of fluormone Pan-PPAR Green from mouse recombinant GST-tagged PPARbeta/delta LBD after 60 mins by TR-FRET assay
T3 sequence (P35396 whole entry): T2 sequence (whole entry)

[8] = target: T4, Peroxisome proliferator-activated receptor gamma (Mus musculus) (UniProt P37238); experiment: Antagonist activity at PPARgamma in mouse NIH3T3 cells coexpressing LexA assessed as decrease in GW1929-induced transcriptional activation at 1 uM after 48 hrs by luciferase reporter gene assay relative to control; type: functional, cell-based; how it was run: as §2
T4 sequence (whole entry): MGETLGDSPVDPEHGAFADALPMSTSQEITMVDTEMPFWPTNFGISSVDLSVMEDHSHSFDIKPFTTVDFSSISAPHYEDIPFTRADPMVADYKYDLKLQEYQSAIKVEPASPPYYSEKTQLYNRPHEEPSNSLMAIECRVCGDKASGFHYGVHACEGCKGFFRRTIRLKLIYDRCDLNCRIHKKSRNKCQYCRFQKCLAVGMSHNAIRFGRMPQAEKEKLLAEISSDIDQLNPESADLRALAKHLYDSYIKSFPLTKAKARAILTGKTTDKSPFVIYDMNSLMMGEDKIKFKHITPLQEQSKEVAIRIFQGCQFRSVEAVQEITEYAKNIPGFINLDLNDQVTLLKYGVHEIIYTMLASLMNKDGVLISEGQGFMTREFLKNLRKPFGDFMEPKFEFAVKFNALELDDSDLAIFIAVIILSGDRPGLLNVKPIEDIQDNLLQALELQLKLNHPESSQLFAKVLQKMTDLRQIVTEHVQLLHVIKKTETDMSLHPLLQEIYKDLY

[9] = target: T5, Peroxisome proliferator-activated receptor alpha (Mus musculus) (UniProt P23204); experiment: Antagonist activity at PPARalpha in mouse NIH3T3 cells coexpressing LexA assessed as decrease in GW7647-induced transcriptional activation at 1 uM after 48 hrs by luciferase reporter gene assay relative to control; type: functional, cell-based; how it was run: as §2
T5 sequence (whole entry): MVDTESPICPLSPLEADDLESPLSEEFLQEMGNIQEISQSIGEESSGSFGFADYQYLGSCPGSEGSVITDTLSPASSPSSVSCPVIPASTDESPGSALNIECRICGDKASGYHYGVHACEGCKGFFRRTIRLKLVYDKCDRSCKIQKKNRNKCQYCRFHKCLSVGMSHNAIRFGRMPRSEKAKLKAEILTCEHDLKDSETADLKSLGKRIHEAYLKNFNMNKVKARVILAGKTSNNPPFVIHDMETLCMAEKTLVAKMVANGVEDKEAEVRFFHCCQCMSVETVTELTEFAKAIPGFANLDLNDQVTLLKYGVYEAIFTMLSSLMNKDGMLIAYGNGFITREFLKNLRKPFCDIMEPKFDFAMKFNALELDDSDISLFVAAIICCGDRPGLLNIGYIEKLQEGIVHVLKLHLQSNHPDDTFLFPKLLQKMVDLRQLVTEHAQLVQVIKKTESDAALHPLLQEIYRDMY

half-life [1] [min] | Activity [2] | Activity [3] | Vd [4] [L/kg] | clearance [5] [mL/min/kg] | Activity [6] | IC50 [7] [nM] | Activity [8] | Activity [9] | Compound
76 | inactive | Active | 12.5 | 121 | Active | 26.9 | inactive | inactive | CN1CCN(c2ccc(/C=C(\C#N)c3ccccc3Br)cc2)CC1
76 | inactive | Active | 6.2 | 176 | Active | 180 | inactive | inactive | CN(C)c1ccc(/C=C(\C#N)c2ccccc2Cl)cc1
